Compound activity: PubChem, several laboratories
This is a sample that favours compounds with a hit; in the whole collection about 1.5% have one here.
UCH37 DUB inh: human UCH37 deubiquitinating enzyme inhibition. purified proteasome/UCH37, Ub-AMC cleavage fluorescence. inhibition, % (test concentration not listed). actives 0.33% (n = 330,000). AID 588478. Q9Y5K5;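 active means mean inhibition over replicate wells above about 20%, limit read from the data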;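 further: 0% = compound-free wells with enzyme and 100% = wells lacking proteasome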
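Test system – human UCH37 enzyme supplied as purified proteasome complex · Incubation – 30 min preincubation with enzyme, 25 min cleavage at room temperature · Detection – AMC fluorescence from Ub-AMC cleavage, excitation 355 nm, emission 460 nm · Benchmarks – no-proteasome wells (full inhibition) and compound-free wells (no inhibition)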
Apaf-1 inh: human Apaf-1 inhibition; reconstituted apoptosome caspase-3 activity, DEVD-Rh110 fluorescence; inhibition, % at 20 µM; actives 0.71% (n = 330,000); active means inhibition of at least 40% at 20 µM;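 further: plate controls were DMSO wells for no effect and DEVD-CHO caspase inhibitor wells for full effect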
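System: Apoptosome proteins | Medium: Hepes pH 7.5 with detergent and BSA | Also added: Cytochrome c trigger plus (Z-DEVD)2-Rh110 caspase-3 substrate | Incubation: 30 min compound preincubation, 50 min activation, room temperature | Detection: Rhodamine 110 fluorescence at Ex 480/Em 540 nm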
UBC13 inh: human UBC13 polyubiquitination inhibition; P61088; actives 0.47% (n = 330,000); AID 485273; inhibition, % at 20 µM; UBC13 polyubiquitin chain formation, TR-FRET; in the data active means inhibition above about 45%, passing the limit was not always enough; inconclusive means no clear call, values can overlap the other calls
Target sequence (P61088 whole entry, looked up): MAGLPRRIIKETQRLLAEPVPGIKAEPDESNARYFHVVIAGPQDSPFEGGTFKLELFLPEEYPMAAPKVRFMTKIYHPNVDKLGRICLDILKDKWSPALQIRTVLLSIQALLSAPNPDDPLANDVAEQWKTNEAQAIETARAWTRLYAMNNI
PREPL inh: inhibits the human prolyl oligopeptidase-like enzyme; Q4J6C6; recombinant PREPL, fluorescence polarization activity-based probe; inhibition, % at 5.96 µM; actives 0.68% (n = 320,000); AID 2751; in the data active means inhibition above about 43%;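 further: 0% = enzyme with DMSO and 100% = wells lacking enzyme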
Casp3 counter: caspase-3 inhibition (UBC13 counter-screen) | shares compounds with UBC13 inh | Recombinant caspase-3, Caspase-Glo 3/7 luminescence, 60 min | inhibition, % at 20 µM | AID 488856 | actives 4% (n = 1,400);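 active means mean inhibition across replicates above about 26%, limit read from the data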;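 further: plate controls were DMSO with caspase-3 for no effect and DMSO wells lacking enzyme for full effect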
Target sequence (P42574 whole entry, looked up): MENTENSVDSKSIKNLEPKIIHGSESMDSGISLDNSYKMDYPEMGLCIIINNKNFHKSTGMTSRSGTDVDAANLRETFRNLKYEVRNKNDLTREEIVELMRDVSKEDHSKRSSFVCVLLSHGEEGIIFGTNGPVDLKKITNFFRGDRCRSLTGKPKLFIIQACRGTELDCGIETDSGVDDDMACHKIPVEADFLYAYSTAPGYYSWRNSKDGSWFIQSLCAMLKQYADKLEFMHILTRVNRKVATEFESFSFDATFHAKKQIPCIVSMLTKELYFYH
UBC13 confirm: human UBC13 polyubiquitin inhibition, confirmed; actives 68% (n = 1,400); UBC13 polyubiquitination, TR-FRET, biochemical; inhibition, % at 10 µM; shares compounds with UBC13 inh; in the data active means inhibition above about 45%; inconclusive means no clear call, values can overlap the other calls
An asterisk follows results filed as active; i = inactive; u = inconclusive; x = no result given.

SMILES	UCH37 DUB inh	Apaf-1 inh	UBC13 inh	PREPL inh	Casp3 counter	UBC13 confirm
CCC(OCC(O)CN1CCN(CCN2C(=O)c3cccc4cccc(c34)C2=O)CC1)c1ccccc1 (stereo not drawn)	-1	7	82*	-11	4	97*
CC(=NNC(=O)c1ccc2c(c1)OCO2)c1cccc(NC(=O)C(C)(C)C)c1	6	x	x	x	x	x
CC(C)(C)C(=O)ON=C1CCS(=O)(=O)c2sccc21	5	x	x	x	x	x
O=C(NC(c1ccccc1)c1ccccc1)C1CCCN(S(=O)(=O)c2cnc[nH]2)C1 (stereo not drawn)	6	-3	0	-10	x	x
CCNC(=S)N=Nc1c(O)[nH]c2ccc([N+](=O)[O-])cc12	5	-10	45*	15	1	60*
CN1CCN(c2cc(-c3cc(O)c4ncccc4c3)ccn2)CC1	5	11	100*	12	14	102*
Cc1ccc(C(=O)C[n+]2ccc3ccccc3c2)cc1	3	19	1	17	x	x
COc1ccc(NC(=O)CSc2nc3c(sc4ccccc43)c(=O)n2CCCN2CCCC2)cc1	-1	35	50*	-10	-2	54*
COc1cccc(C=Nn2c(-c3cc(C)[nH]n3)n[nH]c2=S)c1	3	x	x	x	x	x
Cn1cnc(C(=O)N2CCN(C(=O)OC(C)(C)C)CC2)c1C(=O)N1CCN(C(=O)OC(C)(C)C)CC1	2	7	-8	17	x	x
COc1cc(N)c(C(=O)c2nccc3cc(OC)c(OC)cc23)cc1OC	5	-8	-5	-2	x	x
COc1ccccc1NS(=O)(=O)c1cccc(C(=O)NNC(=O)c2ccc(Cl)nc2)c1	2	1	45*	2	2	25
C[C@]12c3[nH]c4cc(-c5ccco5)ccc4c3CCN1C(=O)[C@@H](CC(=O)NCCCn1ccnc1)C[C@@H]2C(=O)N1CCCCC1	-18	17	x	x	x	x
COC(=O)c1c(NC(=O)Cc2ccccc2)sc2c1CC(C)(C)NC2(C)C	5	16	22	39	x	x
Cc1cc(C2N=C(N)Nc3nc4ccccc4n32)c(C)n1-c1ccccc1Cl (stereo not drawn)	4	33	46*	-69	-4	55*
COc1ccc(C2CC(=O)c3cnc(N4CCc5ccccc54)nc3C2)cc1OC (stereo not drawn)	i	6	60*	5	2	u
NCCCn1c(C(=O)c2cc(Cl)c(N)c(Cl)c2)c2ccc(C(F)(F)F)cc2[n+]1[O-]	6	10	103*	21	1	111*
CC(=NNC(=O)c1ccc(O)cc1)c1ccc(N2CCOCC2)cc1	4	x	x	x	x	x
O=C1c2cccc3cccc(c23)C(=O)N1CCc1ccccc1	-24	14	51*	-1	3	u
O=C(Nc1ccc(NC(=O)c2ccc(Cl)cc2Cl)cc1)c1ccc2c(c1)OCO2	-5	-1	0	2	x	x
CC(=O)n1cc([C@H]2C=C(C(=O)Nc3ccccc3)O[C@@H](OCc3ccc(CO)cc3)C2)c2ccccc21	6	24	64*	5	7	58*
CC(=O)NC(c1cc(Cl)c2ccccc2c1O)C(C)C (stereo not drawn)	0	5	81*	2	-4	56*
COc1cc(OC)cc(-c2c(-c3cccs3)c3cc(-c4ccc(SC)cc4)ccc3n2C)c1	2	7	39	30	x	x
COc1ccccc1NC(=O)C(=NOCc1ccc(C#N)cc1)C(C)=O	5	x	x	x	x	x
CCCCCCCNC(=O)C1(CC2CC(c3cccc(Br)c3)=NO2)CCN(C(=O)CCCCCBr)CC1 (stereo not drawn)	-1	25	45*	2	-1	13
SMILES	UCH37 DUB inh	Apaf-1 inh	UBC13 inh	PREPL inh	Casp3 counter	UBC13 confirm
COc1ccc(C(C)=NNC(=O)c2nnn(-c3nonc3N)c2-c2ccccc2)cc1	-52	x	x	x	x	x
O=C(CC=NOCc1ccc(Cl)cc1Cl)c1ccccc1	0	x	x	x	x	x
COc1ccc(C2c3ccc4ccccc4c3Oc3ncn(CCO)c(=N)c32)cc1 (stereo not drawn)	7	6	28	11	x	x
O=C(Nc1ccccn1)c1cc(-c2ccc(Cl)s2)nc2ccccc12	-91	13	47*	5	1	u
Cc1ccc(C(=O)NCC(=O)NCC(c2cccs2)N2CCOCC2)cc1 (stereo not drawn)	-1	40	9	6	x	x
Cc1[nH]c(=O)[nH]c(=O)c1C=NNC(=O)[C@@H](NC(=O)OC(C)(C)C)C(C)C	1	x	x	x	x	x
NC(=S)N=Nc1c(O)n(CCCl)c2ccccc12	3	2	90*	-1	-4	85*
O=C(CN1CCN(S(=O)(=O)c2ccc(Br)cc2)CC1)NN=Cc1ccccc1C(=O)O	5	x	x	x	x	x
CN(Cc1ccccc1)C(=O)COC(=O)c1cc(-c2ccc(Cl)s2)nc2ccccc12	-103	14	51*	-20	-2	u
O=[N+]([O-])c1ccc2[nH]c(O)c(N=NC(=S)NCC3CCCO3)c2c1 (stereo not drawn)	3	-17	91*	9	4	94*
CCCCC#Cc1cncc(C(=O)NN=Cc2ccccc2)c1	-2	x	x	x	x	x
CCN1CCN(C(=O)CSc2cc(=O)n(CC)c3ccccc23)CC1	-2	2	47*	-1	-2	u
CC(=O)NC(c1cccs1)c1cc(Cl)c2ccccc2c1O (stereo not drawn)	-4	8	71*	11	-2	58*
Cc1c2ccccc2nc2ccccc12	-345	18	0	-3	x	x
CCNC(C(=O)c1c[nH]c2c(CC)cccc12)c1ccccc1 (stereo not drawn)	1	0	50*	-24	-1	64*
O=C1/C(=C/C=C/c2ccco2)SC(=S)N1NS(=O)(=O)c1ccccc1	19	27	51*	13	3	2
COc1ccc(N(CC(=O)NN=C(C)CCc2ccccc2)S(=O)(=O)c2ccc(C)cc2)cc1	4	x	x	x	x	x
COc1ccccc1-c1cc(C(=O)NN=Cc2cn(C)nc2C)c2ccccc2n1	6	x	x	x	x	x
CC(C)c1nnc(NC(=O)c2nc(S(=O)(=O)Cc3ccc(F)cc3)ncc2Cl)s1	x	-6	39	5	x	x
O=C(CNc1cccc2ccccc12)NN=C/C(Br)=C/c1ccccc1	-4	x	x	x	x	x
COCCNC(=S)N=Nc1c(O)[nH]c2c(C)cc(C)cc12	x	-4	87*	10	-2	102*
CON=C(C)c1ncc(C(F)(F)F)cc1N1CCOCC1	-3	x	x	x	x	x
O=C(COC(=O)c1cc(Cl)ccc1O)NC(=O)NCc1ccccc1	-47	9	50*	6	-3	u
CON=C(C)CCS(=O)(=O)c1ccccc1	-1	x	x	x	x	x
CCOC(=O)c1nn(-c2ccccc2)c(=O)cc1OCC(=O)Nc1ccccc1OCC	-21	2	57*	-3	-2	u
O=C(CCC(=O)NN=Cc1ccccc1O)NCc1ccccc1	-37	x	x	x	x	x
CC(=O)c1cn(S(=O)(=O)c2ccccc2)c2ccccc12	6	1	91*	-8	-2	88*
